Test [1] relates to PBPs, including PBP4. The following applies: background statement, no reference given; cited from earlier work.
For test [2], the system named is AmpC β-lactamase production. The following applies: background statement, no reference given; cited from earlier work.
For test [3], the system named is P. aeruginosa PBP4. The test is classed as biochemical. Summed up:
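His-tagged P. aeruginosa PBP4 (residues 23–476) was expressed in E. coli Lemo21(DE3), passed twice over a chelating column and dialysed into 50 mM Tris pH 7.6, 0.5 M NaCl. It was used within 5 days and quantified by A280 (ε 62 005 M–1cm–1). Synthetic substrate at 0.125–5 mM was reacted in 50 mM Tris, 0.1 M NaCl, pH 7.6, 25 °C. After 30 min, one volume of 0.2% TFA was added. D-Ala-loss products were quantified by C18 HPLC against an internal standard to give steady-state kcat and Km.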

In the case of `CO[C@@]1(NC(=O)Cc2cccs2)C(=O)N2C(C(=O)O)=C(COC(N)=O)CS[C@@H]21` [cefoxitin], the PBP inhibition entry in test [1] is on record as “inhibits PBPs, including PBP4”. Moreover, the “AmpC β-lactamase induction” value in test [2] is reported as “a high inducer of AmpC β-lactamase production”.

Regarding “NAM-L-Ala-D-γ-Glu-meso-DAP-D-Ala-D-Ala [Compound 18]”, the “kcat comparison in words” value in test [3] (18 vs 19, pH 7.6, 25 °C) is recorded as “slightly higher than for 19”. Further, the turnover product entry in test [3] (PBP4, t = 30 min, LC/MS TIC, comparison with authentic synthetic 31) is “This new peak was proven to be compound 31”.

The values are drawn from article PMC4304477 (Journal of the American Chemical Society, 2014).
